Consider 8 compounds from ChEMBL document CHEMBL1136719, “[(3-Chlorophenyl)piperazinylpropyl]pyridazinones and analogues as potent antinociceptive agents” (2003).

What all share (assay type): functional
Experiment [1] relates to Mus musculus. Put plainly: Percentage of antagonism exerted by reserpine at 2 mg/kg.
The test system of experiment [2] is Mus musculus. Put plainly: Percentage of analgesic efficacy compared to morphine at 8 mg/kg. In short, it runs like this:
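Analgesic efficacy was measured in the mouse hot-plate test (52.5 °C, paw-licking latency) at the maximal analgesic dose. It is expressed as a percentage of the maximal effect of morphine (8 mg/kg sc), which is taken as 100%.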

For experiment [3], the system named is Mus musculus. The experiment is described as follows: Antinociceptive effect expressed as licking latency determined at 20 mg/kg after 45 minutes of subcutaneous administration in the mouse hotplate test. In short, it runs like this:
(§1)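 Male Swiss albino mice (23-30 g) were placed on a plate held at 52.5 ± 0.1 °C. Fore or hind paw licking was the endpoint. Latency was timed before dosing and at intervals up to 60 min after, with a 45 s cutoff. Mice scoring below 12 or over 18 s in the pretest were excluded. Compounds were given in saline or 1% CMC at 10 mL/kg sc or po.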

The species entered for experiment [4] is Mus musculus. Put plainly: Antinociceptive effect determined before treatment in the mouse hotplate test. Set-up: unit not given beside the values. In short, it runs like this: as §1
The subject of experiment [5] is Mus musculus. The experiment is described as follows: Antinociceptive effect expressed as licking latency determined at 20 mg/kg after 30 minutes of subcutaneous administration in the mouse hotplate test. In short, it runs like this: as §1
The test system of experiment [6] is Mus musculus. Put plainly: Maximal analgesic dose required to cause antinociceptive effect in the mouse hot plate method by subcutaneous administration.
The subject of experiment [7] is Mus musculus. Put plainly: Antinociceptive effect expressed as licking latency determined at 20 mg/kg after 60 minutes of subcutaneous administration in the mouse hotplate test. The method in brief:
as §1

Experiment [8] relates to Mus musculus. The experiment is described as follows: Antinociceptive effect expressed as licking latency determined at 20 mg/kg after 15 minutes of subcutaneous administration in the mouse hotplate test. In short, it runs like this:
as §1

In experiment [9] the test system is Mus musculus. The experiment is described as follows: Minimal nontoxic dose in the mouse hot plate method by subcutaneous administration.
Experiment [10] deals with Mus musculus. The experiment is described as follows: Antinociceptive effect expressed as licking latency determined at 8 mg/kg after 15 minutes of subcutaneous administration in the mouse hotplate test. In short, it runs like this: (§2)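 Male Swiss albino mice (23-30 g), acclimatised 24 h at 23 ± 1 °C. Dosed sc in 10 mL kg⁻¹ of saline, 1% carboxymethylcellulose, or saline + DMSO 2:1 vehicle. Placed on a 52.5 ± 0.1 °C hot plate, timed to fore or hind paw licking. Pretest latency had to be 12–18 s. Cutoff was 45 s. Latency was read before dosing and at 15, 30, 45 and 60 min after.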

The test system of experiment [11] is Mus musculus. The experiment is described as follows: Antinociceptive effect expressed as licking latency determined at 8 mg/kg after 45 minutes of subcutaneous administration in the mouse hotplate test. In short, it runs like this: as §2
In experiment [12] the test system is Mus musculus. Put plainly: Antinociceptive effect expressed as licking latency determined at 8 mg/kg after 60 minutes of subcutaneous administration in the mouse hotplate test. In short, it runs like this:
as §2

Experiment [13] has as its system Mus musculus. The experiment is described as follows: Antinociceptive effect expressed as licking latency determined at 8 mg/kg after 30 minutes of subcutaneous administration in the mouse hotplate test. The method in brief: as §2
Experiment [14] deals with Mus musculus. Put plainly: Antinociceptive effect expressed as licking latency determined at 1 mg/kg after 15 minutes of subcutaneous administration in the mouse hotplate test. The method in brief:
as §1

For experiment [15], the system named is Mus musculus. The experiment is described as follows: Antinociceptive effect expressed as licking latency determined at 1 mg/kg after 30 minutes of subcutaneous administration in the mouse hotplate test. In short, it runs like this:
as §1

Experiment [16] concerns Mus musculus. Put plainly: Antinociceptive effect expressed as licking latency determined at 1 mg/kg after 45 minutes of subcutaneous administration in the mouse hotplate test. In short, it runs like this: as §1
The test system of experiment [17] is Mus musculus. Put plainly: Antinociceptive effect expressed as licking latency determined at 1 mg/kg after 60 minutes of subcutaneous administration in the mouse hotplate test. In short, it runs like this:
as §1

In experiment [18] the test system is Mus musculus. Put plainly: Antinociceptive effect expressed as licking latency determined at 3 mg/kg after 45 minutes of subcutaneous administration in the mouse hotplate test. The method in brief:
as §1

Experiment [19] relates to Mus musculus. Put plainly: Antinociceptive effect expressed as licking latency determined at 3 mg/kg after 60 minutes of subcutaneous administration in the mouse hotplate test. The method in brief: as §1
Experiment [20] concerns Mus musculus. Put plainly: Antinociceptive effect expressed as licking latency determined at 3 mg/kg after 30 minutes of subcutaneous administration in the mouse hotplate test. In short, it runs like this:
as §1

The subject of experiment [21] is Mus musculus. The experiment is described as follows: Antinociceptive effect expressed as licking latency determined at 3 mg/kg after 15 minutes of subcutaneous administration in the mouse hotplate test. In short, it runs like this: as §1
Experiment [22] relates to Mus musculus. Put plainly: Antinociceptive effect expressed as licking latency determined at 6 mg/kg after 30 minutes of subcutaneous administration in the mouse hotplate test. The method in brief: as §1
Experiment [23] has as its system Mus musculus. Put plainly: Antinociceptive effect expressed as licking latency determined at 6 mg/kg after 60 minutes of subcutaneous administration in the mouse hotplate test. The method in brief:
as §1

Experiment [24] deals with Mus musculus. The experiment is described as follows: Antinociceptive effect expressed as licking latency determined at 6 mg/kg after 45 minutes of subcutaneous administration in the mouse hotplate test. The method in brief: as §1
Experiment [25] concerns Mus musculus. Put plainly: Antinociceptive effect expressed as licking latency determined at 6 mg/kg after 15 minutes of subcutaneous administration in the mouse hotplate test. In short, it runs like this:
as §1

Experiment [26] concerns Mus musculus. The experiment is described as follows: Antinociceptive effect expressed as licking latency determined at 10 mg/kg after 45 minutes of oral administration in the mouse hotplate test. In short, it runs like this: as §1
The test system of experiment [27] is Mus musculus. The experiment is described as follows: Maximal analgesic dose required to cause antinociceptive effect in the mouse hot plate method by oral administration.
The test system of experiment [28] is Mus musculus. Put plainly: Antinociceptive effect expressed as licking latency determined at 10 mg/kg after 60 minutes of oral administration in the mouse hotplate test. In short, it runs like this: as §1
Experiment [29] concerns Mus musculus. The experiment is described as follows: Antinociceptive effect expressed as licking latency determined at 10 mg/kg after 15 minutes of oral administration in the mouse hotplate test. In short, it runs like this:
as §1

The test system of experiment [30] is Mus musculus. The experiment is described as follows: Antinociceptive effect expressed as licking latency determined at 10 mg/kg after 30 minutes of oral administration in the mouse hotplate test. The method in brief:
as §1

Each structure is given as a SMILES string.

`CCOC(=O)c1nn(CCCN2CCN(c3cccc(Cl)c3)CC2)c(=O)c2noc(C)c12`: the Antagonism in experiment [1] came to 0%. The Analgesic effect in experiment [2] was determined as 71%. The Licking latency in [3] is reported as 23.2; in experiment [5], 23.8; in [7], 17.8; in [8], 22.2. The compound further gave an Activity in experiment [4] of 16. The compound also displayed an MAD in experiment [6] of 10 mg/kg. Also, the MNTD in [9] was 40 mg/kg.

In turn, `CN1CC[C@]23c4c5ccc(O)c4O[C@H]2[C@@H](O)C=C[C@H]3[C@H]1C5` [MORPHINE] gave an Antagonism in experiment [1] of 0%. In experiment [2], the Analgesic effect was 100%. In addition, in [4], the Activity was determined as 14.6. Moreover, the Licking latency was determined as 24.5 in experiment [10], 26.4 in experiment [11], 23.8 in experiment [12] and 28.7 in experiment [13]. The MAD in experiment [6] was 0.2 mg/kg. The same compound registered an MNTD in experiment [9] of 30 mg/kg.

In experiment [1], `Cc1noc2c(-c3ccccc3)nn(CCCN3CCN(c4cccc(Cl)c4)CC3)c(=O)c12` displayed an Antagonism of 100%. Besides, the Analgesic effect in experiment [2] was 104%. In addition, the Licking latency is recorded as 31.2 in experiment [3], 34.5 in [5], 29.3 in experiment [7] and 19.6 in [8]. This compound displayed an Activity in experiment [4] of 14.6. In addition, the MAD in experiment [6] came to 0.3 mg/kg. Also, in experiment [9], the MNTD was 60 mg/kg.

`C=Cc1c(C)nn(CCCN2CCN(c3cccc(Cl)c3)CC2)c(=O)c1N` gave an Antagonism in [1] of 61%. The same compound gave an Analgesic effect in [2] of 100%. Further, the Licking latency in [14] is 21.3; in [15], 33.5; in experiment [16] it was 28.2; in experiment [17], 22.6. Also, the Activity in [4] is 14.2. The compound further returned an MAD in experiment [6] of 0.1 mg/kg. For the same compound, the MNTD in experiment [9] worked out at 20 mg/kg.

On to `CC(=O)c1c(C)nn(CCCN2CCN(c3cccc(Cl)c3)CC2)c(=O)c1N`, for which the Licking latency in experiment [18] is given as 34.3; in experiment [19] it was 32.7; in experiment [20], 33.2; in experiment [21], 23.7. This compound also came in with an Antagonism in experiment [1] of 0%. Further, in experiment [2], the Analgesic effect amounted to 100%. The Activity in experiment [4] stood at 15.5. Besides, the MAD in experiment [6] worked out at 0.1 mg/kg. Besides, the MNTD in experiment [9] turned out to be 20 mg/kg.

Turning to `Cc1nn(CCCN2CCN(c3cccc(Cl)c3)CC2)c(=O)c(N)c1C(C)O` (configuration not stated), the Licking latency in experiment [22] came to 33.7; in experiment [23] it was 23.3; in experiment [24], 29.3; in [25], 22.4. The Antagonism in [1] is 100%. In experiment [2], this compound gave an Analgesic effect of 101%. Also, the Activity in experiment [4] amounted to 14.5. The same compound returned an MAD in experiment [6] of 0.3 mg/kg. In addition, the MNTD in experiment [9] is 40 mg/kg.

`Cc1nn(CCCN2CCN(c3cccc(Cl)c3)CC2)c(=O)c2noc(C)c12` gave an Antagonism in [1] of 92%. This compound had an Analgesic effect in experiment [2] of 72%. In addition, the Licking latency in [3] worked out at 22.6; in experiment [5], 24; in [7], 17.6; in [8], 18. The compound also returned an Activity in experiment [4] of 16.6. Also, the MAD in experiment [6] is 10 mg/kg. Also, the MNTD in [9] was determined as 40 mg/kg.

In experiment [1], `Cc1onc2c(=O)n(CCCN3CCN(c4cccc(Cl)c4)CC3)nc(-c3ccccc3)c12` displayed an Antagonism of 94%. Moreover, the Analgesic effect in experiment [2] amounted to 75%. Besides, in experiment [4], the Activity is given as 15.1. Also, the Licking latency stood at 19.1 in experiment [26], 16.6 in experiment [28], 20.8 in experiment [29] and 25.1 in [30]. Besides, the MAD in experiment [27] was determined as 1 mg/kg. In [9], this compound gave an MNTD of 50 mg/kg.
